Measured values: ChEMBL document CHEMBL3877264, “Quinolidene-rhodanine conjugates: Facile synthesis and biological evaluation” (Eur J Med Chem, 2017)
Values after ≈ are worked out from the molar mass of the structure shown.

Tests used:
[1] = system: Mycobacterium tuberculosis; assay: Growth inhibition of Mycobacterium tuberculosis H37Ra ATCC 25177 at dormant stage at 0.78 ug/ml measured after 12 days by XTT dye based two fold dilution method relative to control; format: functional; conditions: H37Ra ATCC 25177, 288 h, read-out: GI
Summary of the method: (§1)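 MTB H37Ra was grown in Dubos medium, then exposed in Mycobacterium pheli minimal medium (pH 6.6) to compounds dissolved in DMSO. The assay ended on day 8 (active) or day 12 (dormant). Viable cells were measured by XTT reduction menadione assay at 470 nm, blank-corrected, relative to vehicle control. Triplicates were expressed as mean ± SD. MIC came from dose-response curves.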

Bacillus subtilis = assay: Antibacterial activity against Bacillus subtilis NCIM 2079 measured after 12 hrs; format: functional; conditions: NCIM 2079, 12 h
Summary of the method: (§2)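 Bacteria grown in LB at 37 °C and 180 rpm to OD 1. Compounds added to wells, then 0.1% inoculum of 1 OD culture (620 nm). Growth read as OD at 620 nm after 8 h for gram-negative and after 12 h for gram-positive strains.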

[2] = system: Mycobacterium tuberculosis; assay: Growth inhibition of Mycobacterium bovis BCG ATCC 35743 at dormant stage at 50 ug/ml measured after 12 days by nitrate reductase dye based two fold dilution method relative to control; format: functional; conditions: BCG str. ATCC 35743, 288 h, read-out: GI
Summary of the method: (§3)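 M. bovis BCG was grown in Dubos medium and assayed in Mycobacterium pheli minimal medium (pH 6.6), with compounds from DMSO stocks. Incubation lasted 8 days for active and 12 days for dormant cultures. Viability was read by nitrate reductase at 540 nm against cell-free blanks, with vehicle set as 100% growth. Primary screen was at 30, 10 and 3 µg/ml, in triplicate, mean ± SD. MIC was taken from dose-response curves.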

Aspergillus niger = assay: Antifungal activity against Aspergillus niger NCIM 1196 by standard agar method; format: functional
Summary of the method: (§4)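 MICs determined by standard agar method; DMSO as solvent control.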

Staphylococcus aureus = assay: Growth inhibition of Staphylococcus aureus NCIM 2010 at 10 ug/ml measured after 12 hrs relative to control; format: functional; conditions: NCIM 2010, 12 h, read-out: GI; summary of the method: as §2
[3] = system: Mycobacterium tuberculosis; assay: Growth inhibition of Mycobacterium tuberculosis H37Ra ATCC 25177 at active stage at 50 ug/ml measured after 8 days by XTT dye based two fold dilution method relative to control; format: functional; conditions: H37Ra ATCC 25177, 192 h, read-out: GI; summary of the method: as §1
[4] = Selectivity index, ratio of GI50 for HUVEC to MIC for Mycobacterium tuberculosis H37Ra ATCC 25177 at dormant stage
[5] = system: Mycobacterium tuberculosis; assay: Growth inhibition of Mycobacterium bovis BCG ATCC 35743 at dormant stage at 100 ug/ml measured after 12 days by nitrate reductase dye based two fold dilution method relative to control; format: functional; conditions: BCG str. ATCC 35743, 288 h, read-out: GI; summary of the method: as §3
Pseudomonas fluorescens [6] = assay: Growth inhibition of Pseudomonas fluorescens NCIM 2036 at 30 ug/ml measured after 8 hrs relative to control; format: functional; conditions: NCIM 2036, 8 h, read-out: GI; summary of the method: as §2
[7] = system: Mycobacterium tuberculosis; assay: Growth inhibition of Mycobacterium tuberculosis H37Ra ATCC 25177 at active stage at 25 ug/ml measured after 8 days by XTT dye based two fold dilution method relative to control; format: functional; conditions: H37Ra ATCC 25177, 192 h, read-out: GI; summary of the method: as §1
[8] = system: Mycobacterium tuberculosis; assay: Growth inhibition of Mycobacterium bovis BCG ATCC 35743 at dormant stage at 6.25 ug/ml measured after 12 days by nitrate reductase dye based two fold dilution method relative to control; format: functional; conditions: BCG str. ATCC 35743, 288 h, read-out: GI; summary of the method: as §3
[9] = Cytotoxicity against human THP1 cells assessed as growth inhibition at 100 ug/ml measured after 48 hrs by MTT assay relative to control; format: toxicity, cell-based, THP-1; conditions: read-out: GI
Summary of the method: (§5)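 MTT assay with 48 h compound exposure. THP-1 macrophages made by 24 h PMA treatment. Each concentration tested in triplicate in one experiment. % cytotoxicity = (control−test)/(control−blank)×100, with control = cells + DMSO and blank = medium without cells. IC50 from % survival versus concentration plots.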

[10] = Cytotoxicity against primary HUVEC assessed as growth inhibition at 100 ug/ml measured after 48 hrs by MTT assay relative to control; format: toxicity, cell-based; conditions: human, read-out: GI
Aspergillus flavus = assay: Antifungal activity against Aspergillus flavus NCIM 539 by standard agar method; format: functional; summary of the method: as §4
[11] = Selectivity index, ratio of GI50 for human A549 cells to MIC for Mycobacterium tuberculosis H37Ra ATCC 25177 at dormant stage; format: toxicity, cell-based; conditions: read-out: Selectivity Index
Summary of the method: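 SI is the cell-line GI50 divided by the dormant-stage mycobacterial MIC. […] THP-1 macrophages were PMA-differentiated for 24 h.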

Pseudomonas fluorescens [12] = assay: Antibacterial activity against Pseudomonas fluorescens NCIM 2036 measured after 8 hrs; format: functional; conditions: NCIM 2036, 8 h; summary of the method: as §2
[13] = system: Mycobacterium tuberculosis; assay: Growth inhibition of Mycobacterium bovis BCG ATCC 35743 at dormant stage at 3.13 ug/ml measured after 12 days by nitrate reductase dye based two fold dilution method relative to control; format: functional; conditions: BCG str. ATCC 35743, 288 h, read-out: GI; summary of the method: as §3
[14] = system: Mycobacterium tuberculosis; assay: Growth inhibition of Mycobacterium tuberculosis H37Ra ATCC 25177 at active stage at 3.13 ug/ml measured after 8 days by XTT dye based two fold dilution method relative to control; format: functional; conditions: H37Ra ATCC 25177, 192 h, read-out: GI; summary of the method: as §1
[15] = system: Mycobacterium tuberculosis; assay: Growth inhibition of Mycobacterium bovis BCG ATCC 35743 at active stage measured after 8 days by nitrate reductase dye based two fold dilution method; format: functional; conditions: BCG str. ATCC 35743, 192 h; summary of the method: as §3
[16] = Cytotoxicity against […]-differentiated human THP1 cells assessed as growth inhibition at 100 ug/ml measured after 48 hrs by MTT assay relative to control; format: toxicity, cell-based, THP-1; conditions: read-out: GI; summary of the method: as §5
[17] = system: Mycobacterium tuberculosis; assay: Growth inhibition of Mycobacterium bovis BCG ATCC 35743 at dormant stage at 0.78 ug/ml measured after 12 days by nitrate reductase dye based two fold dilution method relative to control; format: functional; conditions: BCG str. ATCC 35743, 288 h, read-out: GI; summary of the method: as §3
Pseudomonas fluorescens [18] = assay: Growth inhibition of Pseudomonas fluorescens NCIM 2036 at 3 ug/ml measured after 8 hrs relative to control; format: functional; conditions: NCIM 2036, 8 h, read-out: GI; summary of the method: as §2
[19] = system: Mycobacterium tuberculosis; assay: Growth inhibition of Mycobacterium bovis BCG ATCC 35743 at dormant stage at 30 ug/ml measured after 12 days by nitrate reductase dye based two fold dilution method relative to control; format: functional; conditions: BCG str. ATCC 35743, 288 h, read-out: GI; summary of the method: as §3
[20] = Cytotoxicity against human THP1 cells measured after 48 hrs by MTT assay; format: toxicity, cell-based, THP-1; summary of the method: as §5
[21] = system: Mycobacterium tuberculosis; assay: Growth inhibition of Mycobacterium tuberculosis H37Ra ATCC 25177 at dormant stage at 1.56 ug/ml measured after 12 days by XTT dye based two fold dilution method relative to control; format: functional; conditions: H37Ra ATCC 25177, 288 h, read-out: GI; summary of the method: as §1
[22] = system: Mycobacterium tuberculosis; assay: Growth inhibition of Mycobacterium tuberculosis H37Ra ATCC 25177 at dormant stage measured after 12 days by XTT dye based two fold dilution method; format: functional; conditions: H37Ra ATCC 25177, 288 h; summary of the method: as §1
[23] = system: Mycobacterium tuberculosis; assay: Growth inhibition of Mycobacterium tuberculosis H37Ra ATCC 25177 at active stage at 6.25 ug/ml measured after 8 days by XTT dye based two fold dilution method relative to control; format: functional; conditions: H37Ra ATCC 25177, 192 h, read-out: GI; summary of the method: as §1
[24] = system: Mycobacterium tuberculosis; assay: Growth inhibition of Mycobacterium bovis BCG ATCC 35743 at active stage at 12.5 ug/ml measured after 8 days by nitrate reductase dye based two fold dilution method relative to control; format: functional; conditions: BCG str. ATCC 35743, 192 h, read-out: GI

Compound	inhibition of growth at 0.78 µg/mL [1]	MIC (Bacillus subtilis)	MIC (Aspergillus niger)	inhibition of growth at 10 µg/mL (Staphylococcus aureus)	inhibition of growth at 50 µg/mL [3]	inhibition of growth at 30 µg/mL (Pseudomonas fluorescens [6])	inhibition of growth at 25 µg/mL [7]	inhibition at 48 h, 100 ug/ml [9]	inhibition at 48 h, 100 ug/ml [10]	MIC (Aspergillus flavus)	MIC (Pseudomonas fluorescens [12])	inhibition of growth at 3.13 µg/mL [14]	IC50 [15]	IC90 [15]	inhibition at 48 h, 100 ug/ml [16]	inhibition of growth at 3 µg/mL (Pseudomonas fluorescens [18])	inhibition of growth at 30 µg/mL [19]	GI50 at 48 h [20]	inhibition of growth at 1.56 µg/mL [21]	IC50 [22]	further results
O=C1NC(=S)S/C1=C\c1cc2cc(F)ccc2nc1Cl	-24.1%	> 30 µg/mL	25 µg/mL (≈ 77 µM)	71.3%	119%	50.2%	101%	26.3%	34.2%	12.5 µg/mL (≈ 38.5 µM)	> 30 µg/mL	52.6%	2.4 µg/mL (≈ 7.39 µM)	4.2 µg/mL (≈ 12.9 µM)	19.2%	29.3%	76.5%	> 100 µg/mL	-0.73%	5.1 µg/mL (≈ 15.7 µM)	inhibition of growth at 50 µg/mL [2]: 100%; Selectivity Index [4]: 5.6; inhibition of growth at 100 µg/mL [5]: 98.5%; inhibition of growth at 6.25 µg/mL [8]: 100%; selectivity ratio [11]: 5.6; inhibition of growth at 3.13 µg/mL [13]: 25.5%; inhibition of growth at 0.78 µg/mL [17]: -38.3%; IC90 [22]: 18 µg/mL (≈ 55.4 µM); inhibition of growth at 6.25 µg/mL [23]: 96.2%; inhibition of growth at 12.5 µg/mL [24]: 98.3%
COc1ccc2cc(/C=C3\SC(=S)NC3=O)c(Cl)nc2c1	-29.8%	> 30 µg/mL	75 µg/mL (≈ 223 µM)	44%	102%	46.2%	109%	26.7%	25.4%	100 µg/mL (≈ 297 µM)	> 30 µg/mL	8.88%	1.7 µg/mL (≈ 5.05 µM)	2.9 µg/mL (≈ 8.61 µM)	31.3%	0.629%	10.1%	> 100 µg/mL	-28.4%	10 µg/mL (≈ 29.7 µM)	inhibition of growth at 50 µg/mL [2]: 100%; inhibition of growth at 100 µg/mL [5]: 99%; inhibition of growth at 6.25 µg/mL [8]: 94%; inhibition of growth at 3.13 µg/mL [13]: 81.6%; inhibition of growth at 0.78 µg/mL [17]: -50.5%; IC90 [22]: > 30 µg/mL; inhibition of growth at 6.25 µg/mL [23]: 43.8%; inhibition of growth at 12.5 µg/mL [24]: 98.9%
Cc1cccc2cc(/C=C3\SC(=S)N(CC(=O)O)C3=O)c(Cl)nc12	-43.4%	> 30 µg/mL	200 µg/mL (≈ 528 µM)	-4.38%	107%	54.8%	93.4%	32.3%	34%	100 µg/mL (≈ 264 µM)	> 30 µg/mL	-10.2%	> 30 µg/mL	> 30 µg/mL	25%	11.2%	70%	> 100 µg/mL	15.7%	10.3 µg/mL (≈ 27.2 µM)	Selectivity Index [4]: 5; selectivity ratio [11]: 5; IC90 [22]: 19.9 µg/mL (≈ 52.5 µM); inhibition of growth at 6.25 µg/mL [23]: 12.9%
